The subject of series [1] is Mus musculus. The series is described as follows: In vivo inhibition of MMP9 in indomethacin-induced gastric ulceration Balb/c mouse model assessed as reduction in indomethacin-induced ProMMP9 activity in gastric tissue administered orally 30 mins prior to indomethacin challenge measured after 4 hrs by gelatin zymographic method. The series is classed as functional, organism-based. A digest of the protocol:
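Gastric tissue from the indomethacin model (test agent orally 15 or 25 mg/kg b.w., 30 min before indomethacin, 4 h) minced at 4 °C in PBS with protease inhibitors, spun 12000g 15 min. PBS extract (70 μg protein/lane, Lowry) run on 8% SDS-PAGE with 1 mg/mL gelatin, nonreducing. Gels washed in 2.5% Triton X-100, incubated 18 h at 37 °C in 40 mM Tris-HCl pH 7.4, 0.2 M NaCl, 10 mM CaCl2, Coomassie stained, densitometry.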

Series [2] deals with T1, Matrix metalloproteinase-9 (Homo sapiens, UniProt P14780). The series is described as follows: Residual activity of recombinant human full length MMP9 at 250 uM preincubated for 1 hr followed by gelatin addition measured after 18 hrs by SDS-PAGE analysis relative to control.
T1 sequence (P14780 whole entry): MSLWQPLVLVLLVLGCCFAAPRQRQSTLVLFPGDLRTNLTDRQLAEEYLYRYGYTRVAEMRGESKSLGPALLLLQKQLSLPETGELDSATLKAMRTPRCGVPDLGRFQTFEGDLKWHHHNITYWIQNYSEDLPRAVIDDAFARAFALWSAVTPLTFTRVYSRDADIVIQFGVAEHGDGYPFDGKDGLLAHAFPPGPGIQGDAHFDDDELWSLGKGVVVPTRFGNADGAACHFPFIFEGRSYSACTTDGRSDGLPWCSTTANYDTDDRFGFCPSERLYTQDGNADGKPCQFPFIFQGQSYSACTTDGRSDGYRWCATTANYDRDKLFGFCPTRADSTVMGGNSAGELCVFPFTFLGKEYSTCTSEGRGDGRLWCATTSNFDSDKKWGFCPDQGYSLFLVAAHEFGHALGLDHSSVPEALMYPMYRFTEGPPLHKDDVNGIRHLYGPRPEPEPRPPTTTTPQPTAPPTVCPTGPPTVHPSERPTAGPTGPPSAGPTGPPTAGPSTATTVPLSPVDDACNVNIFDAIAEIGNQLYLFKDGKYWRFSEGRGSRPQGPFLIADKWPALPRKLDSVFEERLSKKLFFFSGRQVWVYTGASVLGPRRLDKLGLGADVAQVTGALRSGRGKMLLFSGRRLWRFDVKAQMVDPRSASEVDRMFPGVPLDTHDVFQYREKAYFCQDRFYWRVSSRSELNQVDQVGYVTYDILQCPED
The target in series [3] is T1, Matrix metalloproteinase-9. The series is described as follows: Binding affinity to human full length MMP9 assessed as decrease in cotton effects of compound up to 500 uM by CD spectral analysis.
The subject of series [4] is Mus musculus. The series is described as follows: Antiulcerogenic activity in indomethacin-induced gastric ulceration Balb/c mouse model assessed as gastric damage index at 25 mg/kg, po administered 30 mins prior to indomethacin challenge measured after 4 hrs by H and E staining based microscopic method (reference value: 40 +/- 7). In kind it is functional. A digest of the protocol: (§1)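 Same indomethacin model (80 mg/kg b.w. oral, test agent 15 or 25 mg/kg b.w. oral 30 min prior, sacrifice at 4 h). Stomach pieces fixed in 4% paraformaldehyde, paraffin-embedded, ~5 μm sections H&E stained. Damage index scored blind as percentage of the gastric corpus circumference showing hemorrhage or epithelial disruption; submucosal infiltrating cells and epithelial continuity inspected microscopically.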

The subject of series [5] is Mus musculus. The series is described as follows: Toxicity in indomethacin-induced gastric ulceration Balb/c mouse model assessed as alteration in gastric tissue at 15 to 25 mg/kg, po administered 30 mins prior to indomethacin challenge measured after 4 hrs. The series is classed as organism-based. The conditions noted are these: in vivo.
Series [6] deals with Mus musculus. The series is described as follows: Antiulcerogenic activity in indomethacin-induced gastric ulceration Balb/c mouse model assessed as decrease in visible gastric hemorrhagic lesions in fundic stomach by measuring ulcer index at 25 mg/kg, po administered 30 mins prior to indomethacin challenge measured after 4 hrs (reference value: 35 +/- 7.5). In kind it is functional.

The target of series [7] is T1, Matrix metalloproteinase-9. The series is described as follows: Binding affinity to human full length MMP9 by CD spectral analysis. A digest of the protocol: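 Near-UV/visible CD spectra (240−700 nm), 1.0 mm quartz cell, under nitrogen at room temperature in aqueous buffer. Ligand held at 100 μM (from 10 mM methanol stock) while MMP-9 varied 0−333 nM. Kd at half-saturation derived from a double-reciprocal plot of Δθ against MMP-9 concentration.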

Series [8] relates to Mus musculus. The series is described as follows: Antiulcerogenic activity in indomethacin-induced gastric ulceration Balb/c mouse model assessed as infilteration of inflammatory cells at submucosal layer at 15 to 25 mg/kg, po administered 30 mins prior to indomethacin challenge measured after 4 hrs by H and E staining based microscopic method. In kind it is functional, organism-based. A digest of the protocol: as §1

In series [9] the test system is Mus musculus. The series is described as follows: Antiulcerogenic activity in indomethacin-induced gastric ulceration Balb/c mouse model assessed as gastric damage index at 15 mg/kg, po administered 30 mins prior to indomethacin challenge measured after 4 hrs by H and E staining based microscopic method (reference value: 40 +/- 7). The series is classed as functional. A digest of the protocol: as §1

Series [10] has as its system Mus musculus. The series is described as follows: Antiulcerogenic activity in indomethacin-induced gastric ulceration Balb/c mouse model assessed as restoration of intact epithelial layer in stomach at 15 to 25 mg/kg, po administered 30 mins prior to indomethacin challenge measured after 4 hrs by H and E staining based microscopic method. In kind it is functional, organism-based. A digest of the protocol: as §1

Series [11] concerns the target T1, Matrix metalloproteinase-9. The series is described as follows: Residual activity of recombinant human full length MMP9 at 60 uM preincubated for 1 hr followed by gelatin addition measured after 18 hrs by SDS-PAGE analysis relative to control.
The subject of series [12] is Mus musculus. The series is described as follows: Antiulcerogenic activity in indomethacin-induced gastric ulceration Balb/c mouse model assessed as decrease in visible gastric hemorrhagic lesions in fundic stomach by measuring ulcer index at 15 mg/kg, po administered 30 mins prior to indomethacin challenge measured after 4 hrs (reference value: 35 +/- 7.5). In kind it is functional.

The target of series [13] is T1, Matrix metalloproteinase-9. The series is described as follows: Residual activity of recombinant human full length MMP9 at 125 uM preincubated for 1 hr followed by gelatin addition measured after 18 hrs by SDS-PAGE analysis relative to control.
The subject of series [14] is Mus musculus. The series is described as follows: Antiulcerogenic activity in indomethacin-induced gastric ulceration Balb/c mouse model assessed as decrease in visible gastric hemorrhagic lesions in fundic stomach administered orally 30 mins prior to indomethacin challenge measured after 4 hrs. In kind it is functional, organism-based.
Series [15] deals with T1, Matrix metalloproteinase-9. The series is described as follows: Inhibition of recombinant human full length MMP9 preincubated for 1 hr followed by gelatin addition measured after 18 hrs by SDS-PAGE analysis. A digest of the protocol: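 Full-length recombinant human MMP-9 (~5 μg) incubated 1 h at room temperature with 0−500 μM test agent, then run on nonreducing 8% SDS-PAGE with 1 mg/mL gelatin. Gels washed in 2.5% Triton X-100, incubated 18 h at 37 °C in 40 mM Tris-HCl pH 7.4, 200 mM NaCl, 10 mM CaCl2, Coomassie stained; lysis bands quantified by densitometry against untreated enzyme. IC50 taken from activity change versus concentration, saturation set as 100%.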

pIC50, pKd: −log10 of the molar value. Calls of active or inactive are those of the source. No cut-off for these calls is given here.

We go through one compound from ChEMBL document CHEMBL4118054, “Tamarixetin 3-O-β-d-Glucopyranoside from Azadirachta indica Leaves: Gastroprotective Role through Inhibition of Matrix Metalloproteinase-9 Activity in Mice” (J Nat Prod, 2017).

By residual activity is commonly meant what remains of the control signal, in per cent. What is called pKd is the Kd on a negative log10 scale, so that one unit is a factor of ten. A higher pKd goes with a low Kd. A word on the pIC50: it is the negative decadic logarithm of the IC50, by convention in mol/L.

Turning to `COc1ccc(-c2oc3cc(O)cc(O)c3c(=O)c2O[C@@H]2O[C@H](CO)[C@@H](O)[C@H](O)[C@H]2O)cc1O`, the inhibition entry in series [1] and in series [15] was “Dose-dependent effect” throughout. The residual activity in series [2] was 40%; in series [11], 60%; in [13] it was 45%. Also, the outcome in series [3], in series [8] and in series [10] was Active. Also, the Activity_index in series [4] is given as 5; in [9], 10. Further, the values for the Activity entry in series [5] and in [14] were “Non-Toxic” and “Dose-dependent effect”, respectively. Besides, the UI in series [6] is given as 5; in [12], 8. Moreover, the pKd in series [7] is 7.00. Moreover, in [15], the negative-log IC50 (pIC50) was 4.30.
